A word on the AC50: it is the concentration giving half of the maximal activity seen.

Results filed as inconclusive are left out. Calls of active or inactive are those of the source.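 How the source made its calls: active means compounds raising caspase signal whose fitted AC50 is at most ten times the top tested dose; inconclusive means flat fit with 30 to 70% activity, or failed fit; inactive means the rest.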

The assay deals with HMC 1-8 low-A1 cells, caspase-3/7 luminescence, 3 h. The assay can be described thus: caspase induction, A1-low human cancer line – cell-based, HMC 1-8 low A1, caspase luminescence, counter-screen for A1 inhibitor project, dose response (AID 449755). A digest of the protocol:
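Material: HMC 1-8 human cancer cells with low A1 expression / Amount: 2500 cells/well / Medium: RPMI-1640, 10% FBS / Dosing: compound delivered by pin transfer / Times: compound 3 h at 37 °C, detection 1 h RT / Detection: caspase-3/7 DEVD luminescence / Evaluation: caspase activation as non-A1 counterscreen signal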
For orientation: The purpose of a counterscreen is to sort out artefacts and off-target activity.
For `COc1ccc(C2CC(c3c(O)cc(C)oc3=O)=NCCS2)c(OC)c1` (stereo not drawn), the AC50 was > 35 µM (inactive).

In the case of `Oc1[nH]c2ccc(Br)cc2c1N=NC(=S)Nc1ccc(F)cc1`, the AC50 was > 35 µM (inactive).

For the compound `O=C1C2C3C=CC(CO)(O3)C2C(=O)N1c1ccc(-c2ccccc2)cc1` (stereo not drawn), the AC50 was > 35 µM (inactive).

As to `CCOC(=O)C1=C(c2ccccc2)O/C(=C(/C#N)C(F)(F)F)S1`, the AC50 was > 35 µM (inactive).

Take `CCC1CCCCN1S(=O)(=O)c1ccc(NC(=O)c2nc(S(C)(=O)=O)ncc2Cl)cc1` (stereo not drawn): the AC50 was > 35 µM (inactive).

Regarding `CC1=NNC(=O)/C1=C\c1cn(-c2ccccc2)nc1-c1cccs1`, the AC50 is > 35 µM (inactive).

With `COc1cc(NC(=O)c2ccc(Cl)cc2Cl)ccc1-c1cc2ccccc2oc1=O`, the AC50 is > 35 µM (inactive).

`CC(C)CCN(C(=O)Cc1ccc(Cl)c(Cl)c1)c1c(N)n(Cc2ccccc2)c(=O)[nH]c1=O`: the AC50 is 24.3 µM.

Turning to `Cc1nn(-c2ccccc2)c(Cl)c1CN(C(=O)CCl)c1ccc(Cl)cc1`, the AC50 was > 35 µM (inactive).

`COc1cc(C(=O)Nc2cc3c(cc2N2CCCCC2)n(C)c(=O)n3C)cc(OC)c1OC`: the AC50 was > 35 µM (inactive).

`CCc1nnc(NC(=O)c2nc(S(=O)(=O)Cc3ccccc3)ncc2Cl)s1`: the AC50 was > 35 µM (inactive).

For the compound `COC(=O)c1ccc2c(c1)C(C)(C)C(/C=C/c1ccccc1O)=[N+]2C`, the AC50 was 8.58 µM.

For `O=C(Nc1ccc2oc(-c3ccccc3)nc2c1)c1ccccc1F`, the AC50 was > 35 µM (inactive).

With `CCOc1ccc(NCc2cccn2-c2nnc(N3CCC(C(=O)NCCCN4CC(C)CC(C)C4)CC3)s2)cc1` (stereo not drawn), the AC50 was > 35 µM (inactive).

For the compound `CCc1ccccc1NC(=O)C(CC)Sc1nc2cc3c(cc2c(=O)n1Cc1ccco1)OCO3` (stereo not drawn), the AC50 was > 35 µM (inactive).

Regarding `Cc1ccc(C#N)c(SCC(=O)Nc2nccs2)n1`, the AC50 was > 35 µM (inactive).

As to `COc1cc(-c2cc(-c3ccccc3)nc(SCC(=O)Nc3nccs3)c2C#N)cc(OC)c1OC`, the AC50 is > 35 µM (inactive).

Turning to `CCCc1ccc(OCc2ccc(C(=O)N/N=C/c3cccc([N+](=O)[O-])c3)o2)c(OC)c1`, the AC50 is 7.31 µM.

With `CC(C)c1ccc2[nH]c(O)c(N=NC(=O)c3cccc(S(=O)(=O)Nc4ccc(Cl)cc4)c3)c2c1`, the AC50 is > 35 µM (inactive).

For the compound `CC(C)(C)c1ccc(C(=O)Nc2ccc(O)c3c(=O)cc(-c4cccc(Cl)c4)oc23)cc1`, the AC50 was > 35 µM (inactive).

`CN(C)C/C=C(\c1ccc(Br)cc1)c1cccnc1`: the AC50 is > 35 µM (inactive).

Regarding `CCc1nnc(NC(=O)CSc2nc(-c3ccccc3)cc(-c3ccc(F)cc3)c2C#N)s1`, the AC50 is > 35 µM (inactive).

Consider `Cc1ccc(C(=O)/C=C/C(=O)c2ccc(C)cc2)cc1`, for which the AC50 was > 35 µM (inactive).

As for `COc1cc(NC(=O)c2cccc(C)c2)ccc1NC(=O)c1cc2ccccc2o1`, the AC50 was > 35 µM (inactive).

`Cc1cc(C(=O)CCl)c(C)n1CCc1ccc(Cl)cc1`: the AC50 was > 35 µM (inactive).

`Cc1ccc(C=C2C(Cl)=C(Cl)C(Cl)=C2Cl)cc1`: the AC50 is 12.9 µM.

`COc1ccc(Oc2cc(NC(=O)c3nn(C)cc3[N+](=O)[O-])cc([N+](=O)[O-])c2)cc1`: the AC50 was > 35 µM (inactive).

As for `COC(=O)CSc1nc(N)c2c3c(sc2n1)C(c1ccccc1)SC(c1ccccc1)C3` (stereo not drawn), the AC50 is > 35 µM (inactive).

As to `Cc1cc(NC(=O)CSc2nc3cc(Cl)ccc3c(=O)n2Cc2ccco2)no1`, the AC50 is > 35 µM (inactive).

Consider `Cc1cccc(Nc2nc(N)c([N+](=O)[O-])c(N3CCCC(C)C3)n2)c1` (stereo not drawn), for which the AC50 is > 35 µM (inactive).

For `CCc1ccc(NC(=O)c2nc(S(=O)(=O)Cc3ccccc3)ncc2Cl)cc1`, the AC50 was > 35 µM (inactive).

Regarding `Cc1cccc(C)c1NC(=O)C(Cl)C(=O)c1ccccc1` (stereo not drawn), the AC50 was > 35 µM (inactive).

Take `CC(C)(C)C1CCc2onc(C(=O)Nc3cccc(O)c3)c2C1` (stereo not drawn): the AC50 was > 35 µM (inactive).

Take `CC(C)N=c1scc(-c2ccco2)n1/N=C/c1ccc(O)c(O)c1`: the AC50 was > 35 µM (inactive).

As for `COc1ccc(C=C2C=C(C(C)(C)C)C(=O)C(C(C)(C)C)=C2)cc1OC`, the AC50 was 5.9 µM.

As to `COc1cc2ncnc(NCc3ccc(F)cc3)c2cc1OC`, the AC50 was > 35 µM (inactive).

Consider `O=C(COc1ccc(/C=N/NC(=O)c2cc3ccccc3o2)cc1Cl)Nc1ccccc1`, for which the AC50 is 8.65 µM.

`Cc1ccc(C(=O)/C=C\C(=O)c2ccc(C)cc2)cc1`: the AC50 is > 35 µM (inactive).

Turning to `CC1CC(C)CN(C(=O)c2ccc(-c3ccc([N+](=O)[O-])cc3)o2)C1` (stereo not drawn), the AC50 is > 35 µM (inactive).

On to `CCCCN1C(=O)/C(=C2/Sc3ccccc3N2C)S/C1=N\c1ncn[nH]1`, for which the AC50 is > 35 µM (inactive).

For the compound `N#Cc1cccnc1N1CCN(C(=O)c2cccc3c2C(=O)c2ccc(-c4ccc(Cl)c(C(F)(F)F)c4)cc2S3(=O)=O)CC1`, the AC50 was > 35 µM (inactive).

For `CCOC(=O)c1ccc(-c2ccc(/C=N/NC(=O)CN(c3cccc(C)c3)S(C)(=O)=O)o2)cc1`, the AC50 was > 35 µM (inactive).

As to `CCOC(=O)/C=c1\s/c(=C\c2ccc(C(=O)OC)cc2)c(=O)n1CC(=O)Nc1ccccc1`, the AC50 is > 35 µM (inactive).

For `CC(C)c1cccc(-c2ccc3c(c2)S(=O)(=O)c2cccc(C(=O)NCc4ccccc4Cl)c2C3=O)c1`, the AC50 was > 35 µM (inactive).

`CN1C2CCC1/C(=C/c1ccccn1)C(=O)/C2=C\c1ccccn1`: the AC50 is > 35 µM (inactive).

`COc1ccccc1CCNC(C)CCc1ccc(O)cc1` (stereo not drawn): the AC50 was > 35 µM (inactive).

For the compound `Cc1c(C=O)c(C=O)c(C)n1Cc1ccccc1`, the AC50 is > 35 µM (inactive).

`CCn1c(SCC(=O)c2ccccc2)nnc1-c1cc2cc(Br)ccc2o1`: the AC50 was > 35 µM (inactive).

On to `CCS(=O)(=O)c1ncc(Cl)c(C(=O)Nc2ccccc2OC)n1`, for which the AC50 is > 35 µM (inactive).

For `Cc1nn(Cc2ccc(Cl)cc2Cl)c(C)c1NC(=O)Cn1nc([N+](=O)[O-])c(Cl)c1C`, the AC50 was > 35 µM (inactive).

On to `Oc1ccc(/C=N/N2CCN(C3c4ccccc4-c4ccccc43)CC2)cc1O`, for which the AC50 is > 35 µM (inactive).

For `N#CC(C#N)=C1C=CC=CN1/C(=C\c1ccccc1Cl)C(=O)c1ccccc1`, the AC50 was 27.9 µM.

As to `O=C(COc1ccccc1[N+](=O)[O-])Nc1ccc(NC(=O)c2cc3ccccc3o2)cc1`, the AC50 is 9.07 µM.

`COc1ccc(C[C@H]2NC[C@H](O)[C@H]2OC(C)=O)cc1`: the AC50 was 1.09 µM.

Take `COc1ccc(-c2cc(=O)oc3c(C)c(OC(=O)c4cccs4)ccc23)cc1`: the AC50 was > 35 µM (inactive).

Turning to `COc1ccc(NC(=O)CSc2nc3ccc(Nc4nc(N5CCOCC5)nc(N5CCOCC5)n4)cc3s2)cc1`, the AC50 is > 35 µM (inactive).

Consider `CSC[C@@H]1NC(=S)N(c2ccc(C)cc2)C1=O`, for which the AC50 was > 35 µM (inactive).

As to `COc1ccc2c(c1)[nH]c1c(=O)n(/N=C/C3C(C)C=C(C)CC3C)c(=O)[nH]c12` (stereo not drawn), the AC50 was > 35 µM (inactive).

For the compound `CCc1nn(-c2cc(Oc3cccc4ccccc34)nc(-c3ccccc3)n2)c(N)c1C#N`, the AC50 is > 35 µM (inactive).

Take `CC(=O)OC(C)(C)/C=C/C(=O)C(C)(O)C1[C@H](O)C[C@@]2(C)C3CC=C4C(CC[C@@H](O)C4(C)C)[C@]3(CO)C(=O)C[C@]12C` (stereo partly drawn): the AC50 was > 35 µM (inactive).

Take `COc1cc(CN2CCN(c3cc(C)ccc3C)CC2)ccc1O`: the AC50 is > 35 µM (inactive).

With `C=C1/C=C(\C)[C@](C)(O)C[C@H](O)CC(=O)[C@H](O)[C@@H](O)[C@H](C)C[C@H](C)OC(=O)/C(C)=C/CC/C=C/[C@@H]2O[C@H]2C[C@H](C)C1`, the AC50 was > 35 µM (inactive).

For the compound `O=C(Nc1ccc2oc(-c3ccccc3Cl)nc2c1)c1cncc(Br)c1`, the AC50 was > 35 µM (inactive).

For `Cc1ccc(C2(c3ccc(C)cc3)CC2C(=O)Nc2ccc([N+](=O)[O-])cc2O)cc1` (stereo not drawn), the AC50 was > 35 µM (inactive).

For the compound `COc1ccc(-c2ccc3c(c2)S(=O)(=O)c2cccc(C(=O)NCCOc4ccccc4)c2C3=O)cc1OC`, the AC50 is > 35 µM (inactive).

For the compound `O=C(Oc1cccc(/C=N/Nc2nc(Nc3ccccc3)nc(N3CCOCC3)n2)c1)c1ccco1`, the AC50 was > 35 µM (inactive).

As to `COc1cc(NC(=O)c2ccccc2)c(OC)cc1NC(=O)Cc1ccc(Br)cc1`, the AC50 is > 35 µM (inactive).

With `CC(=O)Nc1sc(N/N=C\c2cccc(Cl)c2)nc1-c1cccs1`, the AC50 was > 35 µM (inactive).

Regarding `COc1cc(/C=C(/C#N)C(=O)Nc2ccc(Cl)cc2)ccc1Oc1nc(Cl)ncc1F`, the AC50 was > 35 µM (inactive).

Regarding `COc1ccc(OC)c(NC(=O)c2cc(-c3cc(C)ccc3O)n[nH]2)c1`, the AC50 is > 35 µM (inactive).

Turning to `CC(C)c1cccc(-c2ccc3c(c2)S(=O)(=O)c2cccc(C(=O)NC4CCCC4)c2C3=O)c1`, the AC50 was > 35 µM (inactive).

As for `Cc1cc(C)n(-c2nc(Nc3ccccc3C)nc(-n3nc(C)cc3C)n2)n1`, the AC50 was > 35 µM (inactive).

For `CC(C)(C)c1ccc2c(c1)OC(C(=O)N/N=C\c1ccc[nH]1)CO2` (stereo not drawn), the AC50 is > 35 µM (inactive).

With `Cc1ccc(NC(=O)CSc2nc3nc(C)c(Br)cc3[nH]2)cc1F`, the AC50 is > 35 µM (inactive).

With `Cc1ccc(N(Cc2cc(=O)[nH]c3ccccc23)C(=O)CCl)cc1`, the AC50 is > 35 µM (inactive).

Consider `COc1ccc(OC[C@@H](O)CNC(=O)c2cccc3c2C(=O)c2ccc(-c4ccc(F)cc4OCc4ccccc4)cc2S3(=O)=O)cc1`, for which the AC50 was > 35 µM (inactive).

As for `c1ccc(-c2sc3ccccc3c2-c2ccc(OCCN3CCCC3)cc2)cc1`, the AC50 is > 35 µM (inactive).

As to `Cc1ccc(CS(=O)(=O)c2ncc(Cl)c(C(=O)Nc3nnc(C(C)C)s3)n2)cc1`, the AC50 is > 35 µM (inactive).

The values are drawn from PubChem BioAssay AID449755 (Broad Institute, 2010).
